# Data: ChEMBL document CHEMBL3098117, “Identification and optimization of an aminoalcohol-carbazole series with antimalarial properties” (ACS Med Chem Lett, 2013)
# Calls of active or inactive are those of the source. The rule behind the calls is not given here.
# Assays:
# [1] = target: Cytochrome P450 2D6 (Homo sapiens, UniProt P10635); assay: Inhibition of human recombinant CYP2D6 expressed in baculovirus-infected insect cells preincubated for 15 mins followed by substrate addition measured after 30 mins by luminescence assay; type: ADME; settings: recombinant enzyme, 0.5 h
# Cytochrome P450 2D6, sequence (P10635 whole entry): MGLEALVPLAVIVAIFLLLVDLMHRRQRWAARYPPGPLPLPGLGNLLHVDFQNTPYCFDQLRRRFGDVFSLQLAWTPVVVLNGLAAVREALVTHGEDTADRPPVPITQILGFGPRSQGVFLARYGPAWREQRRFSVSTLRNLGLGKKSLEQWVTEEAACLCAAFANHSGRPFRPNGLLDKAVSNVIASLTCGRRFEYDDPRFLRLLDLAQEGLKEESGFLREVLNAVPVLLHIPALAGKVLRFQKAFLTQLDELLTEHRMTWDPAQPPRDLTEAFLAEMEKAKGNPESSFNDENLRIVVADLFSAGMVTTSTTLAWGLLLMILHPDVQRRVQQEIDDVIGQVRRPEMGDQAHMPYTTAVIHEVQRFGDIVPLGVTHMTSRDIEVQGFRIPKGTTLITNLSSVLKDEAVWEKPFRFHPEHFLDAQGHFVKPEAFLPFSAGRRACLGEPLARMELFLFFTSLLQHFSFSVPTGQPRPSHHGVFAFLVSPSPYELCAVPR
# [2] = Volume of distribution at steady state in NMRI mouse at 1 mg/kg, iv by LC-MS/MS analysis; type: ADME, organism-based; design: dose 1 mg/kg, route intravenous; settings: in vivo, read-out: Vdss
# [3] = target: T1, Cytochrome P450 1A2 (Homo sapiens, UniProt P05177); assay: Inhibition of human recombinant CYP1A2 expressed in baculovirus-infected insect cells preincubated for 15 mins followed by substrate addition measured after 30 mins by luminescence assay; type: ADME; settings: recombinant enzyme, 0.5 h
# T1 sequence (P05177 whole entry): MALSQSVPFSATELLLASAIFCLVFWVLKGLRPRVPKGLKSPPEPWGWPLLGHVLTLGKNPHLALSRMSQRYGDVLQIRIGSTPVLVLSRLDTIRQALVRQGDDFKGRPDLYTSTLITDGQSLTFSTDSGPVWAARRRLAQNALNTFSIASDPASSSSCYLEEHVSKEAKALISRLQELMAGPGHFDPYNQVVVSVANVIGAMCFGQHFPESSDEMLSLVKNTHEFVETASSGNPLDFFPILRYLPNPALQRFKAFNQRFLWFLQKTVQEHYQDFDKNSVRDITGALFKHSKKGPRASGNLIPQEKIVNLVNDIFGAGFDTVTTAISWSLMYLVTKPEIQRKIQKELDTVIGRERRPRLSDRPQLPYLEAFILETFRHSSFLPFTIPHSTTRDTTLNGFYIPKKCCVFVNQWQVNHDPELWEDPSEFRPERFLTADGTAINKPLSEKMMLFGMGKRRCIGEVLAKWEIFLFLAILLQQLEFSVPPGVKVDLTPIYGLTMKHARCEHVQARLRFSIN
# [4] = target: hERG (KCNH2) (Homo sapiens, UniProt Q12809); assay: Inhibition of human ERG expressed in CHO cells at 10 uM relative to control; type: cell-based; settings: CHO cells expressing human ERG
# hERG (KCNH2), sequence (Q12809 whole entry): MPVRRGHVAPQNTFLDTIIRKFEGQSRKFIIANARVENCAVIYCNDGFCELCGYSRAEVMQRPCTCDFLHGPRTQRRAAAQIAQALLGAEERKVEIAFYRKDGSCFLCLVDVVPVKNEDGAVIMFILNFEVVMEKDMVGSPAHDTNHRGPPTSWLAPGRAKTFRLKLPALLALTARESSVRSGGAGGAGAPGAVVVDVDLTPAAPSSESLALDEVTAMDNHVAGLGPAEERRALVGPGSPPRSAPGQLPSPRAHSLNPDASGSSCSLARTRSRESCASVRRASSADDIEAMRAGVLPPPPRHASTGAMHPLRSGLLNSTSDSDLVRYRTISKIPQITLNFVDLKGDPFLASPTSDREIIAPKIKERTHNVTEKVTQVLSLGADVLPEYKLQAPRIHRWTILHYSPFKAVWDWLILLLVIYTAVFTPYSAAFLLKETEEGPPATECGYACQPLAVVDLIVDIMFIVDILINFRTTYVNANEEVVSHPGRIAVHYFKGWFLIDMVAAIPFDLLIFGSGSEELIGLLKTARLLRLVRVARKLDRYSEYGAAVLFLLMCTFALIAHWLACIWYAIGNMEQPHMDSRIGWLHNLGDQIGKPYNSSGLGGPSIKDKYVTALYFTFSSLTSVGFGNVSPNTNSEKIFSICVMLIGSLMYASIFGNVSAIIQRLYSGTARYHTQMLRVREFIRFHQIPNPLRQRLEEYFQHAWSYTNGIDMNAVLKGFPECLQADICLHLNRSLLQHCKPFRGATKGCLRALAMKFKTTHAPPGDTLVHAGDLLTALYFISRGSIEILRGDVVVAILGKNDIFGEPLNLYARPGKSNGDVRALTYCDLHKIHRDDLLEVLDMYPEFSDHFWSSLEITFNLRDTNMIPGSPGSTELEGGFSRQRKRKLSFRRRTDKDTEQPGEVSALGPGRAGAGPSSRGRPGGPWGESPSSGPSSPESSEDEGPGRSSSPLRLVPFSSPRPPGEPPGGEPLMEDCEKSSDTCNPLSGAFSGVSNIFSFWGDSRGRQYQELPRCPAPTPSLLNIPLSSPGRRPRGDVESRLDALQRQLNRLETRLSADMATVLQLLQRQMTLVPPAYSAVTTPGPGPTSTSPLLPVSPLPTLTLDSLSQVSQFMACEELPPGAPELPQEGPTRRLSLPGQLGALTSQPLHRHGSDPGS
# [5] = tested on: Plasmodium berghei; assay: Antimalarial activity against Plasmodium berghei ANKA expressing GFP infected in NMRI mouse assessed as reduction in parasitemia at 100 mg/kg/day, po qd for 4 days measured at 24 hrs after last dose relative to control; type: functional; design: scale not given: the % may be the effect or the level left
# Outline: (§1)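 P. berghei-infected mice dosed orally once daily on days 0–3, first dose 4 h postinfection, at 3, 10, 30 and 100 mg/kg/day. Red blood cell parasitemia and plasma exposure measured on day 4, 24 h after last dose; ED50 derived from dose-response; survival then monitored for 26 further days as mean survival days.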
# [6] = target: T2, Potassium/sodium hyperpolarization-activated cyclic nucleotide-gated channel 4 (Homo sapiens) (UniProt Q9Y3Q4); assay: Inhibition of human HCN4 channel
# T2 sequence (whole entry): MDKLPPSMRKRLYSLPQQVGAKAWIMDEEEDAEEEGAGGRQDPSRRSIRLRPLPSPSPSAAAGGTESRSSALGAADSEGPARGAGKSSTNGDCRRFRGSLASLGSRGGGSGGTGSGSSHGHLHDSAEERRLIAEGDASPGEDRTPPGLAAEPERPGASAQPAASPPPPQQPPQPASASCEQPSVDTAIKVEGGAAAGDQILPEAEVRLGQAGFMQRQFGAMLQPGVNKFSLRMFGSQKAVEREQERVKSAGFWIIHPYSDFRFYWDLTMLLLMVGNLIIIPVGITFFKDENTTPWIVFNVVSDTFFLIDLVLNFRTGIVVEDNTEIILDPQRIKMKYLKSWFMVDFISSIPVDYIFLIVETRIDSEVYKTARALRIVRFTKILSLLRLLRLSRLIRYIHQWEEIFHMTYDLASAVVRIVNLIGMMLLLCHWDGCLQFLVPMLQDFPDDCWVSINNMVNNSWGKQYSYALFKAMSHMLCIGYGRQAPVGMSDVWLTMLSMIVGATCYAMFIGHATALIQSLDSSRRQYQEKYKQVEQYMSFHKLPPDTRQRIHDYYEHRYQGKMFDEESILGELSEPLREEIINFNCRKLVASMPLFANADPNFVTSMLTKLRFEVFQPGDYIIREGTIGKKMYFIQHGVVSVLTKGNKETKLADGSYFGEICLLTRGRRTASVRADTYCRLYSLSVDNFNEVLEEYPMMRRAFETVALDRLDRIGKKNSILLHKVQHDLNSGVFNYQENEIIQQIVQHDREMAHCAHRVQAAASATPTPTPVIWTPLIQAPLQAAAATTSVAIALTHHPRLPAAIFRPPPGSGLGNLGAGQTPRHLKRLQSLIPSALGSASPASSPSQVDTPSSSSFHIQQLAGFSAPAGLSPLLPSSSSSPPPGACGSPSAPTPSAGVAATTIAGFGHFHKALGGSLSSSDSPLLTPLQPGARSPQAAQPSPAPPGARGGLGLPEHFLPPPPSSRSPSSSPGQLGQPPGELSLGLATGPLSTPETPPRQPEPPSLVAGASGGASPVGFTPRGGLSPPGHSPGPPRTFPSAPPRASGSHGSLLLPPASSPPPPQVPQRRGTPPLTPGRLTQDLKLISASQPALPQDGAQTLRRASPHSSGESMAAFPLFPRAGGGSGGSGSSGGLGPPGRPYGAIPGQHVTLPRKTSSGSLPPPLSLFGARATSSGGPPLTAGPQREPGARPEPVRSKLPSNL
# [7] = tested on: Plasmodium falciparum; assay: Antimalarial activity against drug-sensitive Plasmodium falciparum NF54; type: functional, organism-based
# [8] = tested on: Plasmodium falciparum; assay: Antimalarial activity against chloroquine, pyrimethamine, quinine-resistant Plasmodium falciparum V1S; type: functional; settings: VS/1
# [9] = Genotoxicity in micronucleus (unknown origin)
# [10] = tested on: Salmonella typhimurium; assay: Mutagenic activity in Salmonella typhimurium by Ames test under metabolic conditions; type: toxicity, organism-based; settings: salmonella enterica subsp. enterica serovar typhimurium
# [11] = target: T3, Inward rectifier potassium channel 2 (Homo sapiens, UniProt P63252); assay: Inhibition of human Kir2.1 channel
# T3 sequence (P63252 whole entry): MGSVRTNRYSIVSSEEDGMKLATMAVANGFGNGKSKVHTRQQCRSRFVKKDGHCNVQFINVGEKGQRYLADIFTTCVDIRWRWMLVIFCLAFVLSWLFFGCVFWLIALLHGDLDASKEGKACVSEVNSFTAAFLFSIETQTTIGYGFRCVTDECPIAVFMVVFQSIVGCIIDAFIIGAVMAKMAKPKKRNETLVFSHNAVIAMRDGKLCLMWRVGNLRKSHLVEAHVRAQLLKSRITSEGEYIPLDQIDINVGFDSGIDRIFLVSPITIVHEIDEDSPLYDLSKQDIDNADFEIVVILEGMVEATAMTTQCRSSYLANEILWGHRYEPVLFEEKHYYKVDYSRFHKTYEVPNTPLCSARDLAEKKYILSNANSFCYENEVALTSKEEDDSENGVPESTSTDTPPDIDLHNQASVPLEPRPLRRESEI
# [12] = tested on: Plasmodium berghei; assay: Antimalarial activity against Plasmodium berghei ANKA expressing GFP infected in NMRI mouse assessed as reduction in parasitemia at 10 mg/kg/day, po qd for 4 days measured at 24 hrs after last dose relative to control; type: functional; design: scale not given: the % may be the effect or the level left; outline: as §1
# [13] = target: Potassium voltage-gated channel subfamily A member 5 (Homo sapiens) (UniProt P22460); assay: Inhibition of human Kv1.5 channel
# Potassium voltage-gated channel subfamily A member 5 (Homo sapiens), sequence (P22460 whole entry): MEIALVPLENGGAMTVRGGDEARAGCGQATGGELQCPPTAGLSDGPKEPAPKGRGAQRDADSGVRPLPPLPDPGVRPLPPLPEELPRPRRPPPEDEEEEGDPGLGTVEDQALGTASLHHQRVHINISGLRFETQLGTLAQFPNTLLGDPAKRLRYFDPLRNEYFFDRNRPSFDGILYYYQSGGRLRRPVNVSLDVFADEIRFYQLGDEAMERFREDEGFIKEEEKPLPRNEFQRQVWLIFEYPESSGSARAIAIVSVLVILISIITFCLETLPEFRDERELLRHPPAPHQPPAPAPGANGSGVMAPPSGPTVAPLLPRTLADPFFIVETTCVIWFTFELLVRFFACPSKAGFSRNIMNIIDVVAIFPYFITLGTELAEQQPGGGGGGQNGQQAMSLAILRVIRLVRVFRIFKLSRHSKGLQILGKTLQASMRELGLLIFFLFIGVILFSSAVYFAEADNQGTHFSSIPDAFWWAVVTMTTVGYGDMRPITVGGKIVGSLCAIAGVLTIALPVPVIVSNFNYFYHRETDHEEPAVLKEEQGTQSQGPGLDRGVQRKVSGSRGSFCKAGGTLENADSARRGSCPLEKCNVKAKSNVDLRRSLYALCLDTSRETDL
smiles,measurement,setting,value
OC(CNC1CCCCC1)Cn1c2ccc(Br)cc2c2cc(Br)ccc21 (racemic),inhibition (INH),[1],Active
same,Vd,[2],13 L/kg
same,inhibition (INH),[3],Active
same,inhibition at 10 µM,[4],99%
same,Activity,[5],99.97%
same,inhibition,[6],inactive
same,Activity,[7],Active
same,Activity,[8],Active
same,Activity,[9],Non-toxic
same,Activity,[10],Non-toxic
same,inhibition (INH),[11],Not Active
same,Activity,[12],38%
same,inhibition,[13],inactive
